Measurements from ChEMBL document CHEMBL4680121, “Development of (4-methoxyphenyl)-1H-tetrazol-5-amine regioisomers as a new class of selective antitubercular agents” (Eur J Med Chem, 2020).
Converted amounts (≈) assume the structure as drawn.

Legend:
Klebsiella pneumoniae = assay: Antibacterial activity against Klebsiella pneumoniae ATCC 10031 assessed as bacterial growth inhibition measured after 18 hrs by two-fold serial microdilution method; assay type: functional
Procedure, shortened: (§1)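 Two-fold serial broth microdilution in MH II medium following modified CLSI procedures. Compounds were dissolved in DMSO and diluted in medium to at most 1% solvent, tested from 0.03125 to 512 μg/ml. Final inoculum 10^6 CFU/ml. MIC was taken as the lowest concentration with no visible growth after 18 h at 35 °C.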

[1] = test system: Mycobacterium tuberculosis; assay: Antitubercular activity against Mycobacterium tuberculosis H37Rv ATCC 25618 assessed as reduction in bacterial growth incubated for 14 days in presence of 1/2 x MIC rifampicin by MABA method; assay type: functional; conditions: H37Rv ATCC 25618, 336 h, time 14 day
Procedure, shortened: (§2)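 Checkerboard-type combination in Middlebrook 7H9 with 10% OADC. The test derivative at 1 to 1/32 of its MIC alone was mixed with the reference drug fixed at 1/2 its MIC. 4 ml samples were inoculated with McFarland 1 suspension and incubated 14 days at 37 °C. MIC is the lowest derivative concentration in combination that inhibited growth in liquid medium.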

[2] = test system: Mycobacterium tuberculosis; assay: Antitubercular activity against Mycobacterium tuberculosis H37Rv ATCC 25618 assessed as ethambutol MIC incubated for 14 days in presence of ethambutol by MABA method; assay type: functional; conditions: H37Rv ATCC 25618, 336 h, time 14 day
Procedure, shortened: (§3)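 In Middlebrook 7H9 with 10% OADC, the reference drug (INH, RMP, SM or EMB) at 1 to 1/32 of its MIC alone was mixed with the test derivative fixed at 1/2 its MIC. 4 ml samples were inoculated with McFarland 1 suspension and incubated 14 days at 37 °C. MIC is the lowest drug concentration in combination that inhibited growth.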

[3] = test system: Mycobacterium tuberculosis; assay: Antitubercular activity against Mycobacterium tuberculosis H37Rv ATCC 25618 assessed as reduction in bacterial growth incubated for 14 days in presence of 1/2 x MIC streptomycin by MABA method; assay type: functional; conditions: H37Rv ATCC 25618, 336 h, time 14 day; procedure, shortened: as §2
[4] = test system: Mycobacterium tuberculosis; assay: Antitubercular activity against Mycobacterium tuberculosis H37Rv ATCC 25618 assessed as fractional inhibitory concentration index incubated for 14 days in presence of 1/2 x MIC streptomycin by MABA method; assay type: functional; conditions: time 14 day
Procedure, shortened: (§4)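 Interaction analysis in Middlebrook 7H9 with 10% OADC. Combination MICs came from mixing the derivative (1 to 1/32 MIC) with the reference drug at 1/2 MIC, and the reverse, after 14 days at 37 °C with McFarland 1 inoculum. FICI was calculated from the combination MIC values and the MICs alone.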

[5] = test system: Mycobacterium tuberculosis; assay: Antitubercular activity against Mycobacterium tuberculosis Spec.192 assessed as fractional inhibitory concentration index in presence of 1/2 x MIC streptomycin incubated for 14 days by MABA method; assay type: functional; conditions: time 14 day; procedure, shortened: as §4
[6] = test system: Mycobacterium tuberculosis; assay: Antitubercular activity against Mycobacterium tuberculosis H37Rv ATCC 25618 assessed as streptomycin MIC incubated for 14 days in presence of streptomycin by MABA method; assay type: functional; conditions: H37Rv ATCC 25618, 336 h, time 14 day; procedure, shortened: as §3
[7] = test system: Staphylococcus epidermidis; assay: Antibacterial activity against Staphylococcus epidermidis ATCC 12228 assessed as bacterial growth inhibition measured after 18 hrs by two-fold serial microdilution method; assay type: functional; procedure, shortened: as §1
[8] = test system: Mycobacterium tuberculosis; assay: Potentiation of streptomycin-induced antimycobacterial activity against Mycobacterium tuberculosis H37Rv ATCC 25618 assessed as fold decrease in streptomycin MIC at 1/2X MIC incubated for 14 days in presence of streptomycin by MABA method; assay type: functional; conditions: time 14 day
Procedure, shortened: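 Combination assay in Middlebrook 7H9 broth with 10% OADC. The reference drug (INH, RMP, SM or EMB) was varied from 1 to 1/32 of its MIC, and the test derivative was fixed at 1/2 its own MIC. Single-agent MICs were determined first by MABA. Inoculum was 1 McFarland, with 14 days of incubation at 37 °C. The endpoint was the lowest reference-drug concentration that inhibited growth.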

[9] = test system: Mycobacterium tuberculosis; assay: Antitubercular activity against Mycobacterium tuberculosis H37Rv ATCC 25618 assessed as fractional inhibitory concentration index incubated for 14 days in presence of 1/2 x MIC rifampicin by MABA method; assay type: functional; conditions: time 14 day; procedure, shortened: as §4
[10] = test system: Mycobacterium tuberculosis; assay: Antitubercular activity against Mycobacterium tuberculosis Spec.192 assessed as fractional inhibitory concentration index in presence of 1/2 x MIC isoniazid incubated for 14 days by MABA method; assay type: functional; conditions: time 14 day; procedure, shortened: as §4
[11] = test system: Mycobacterium tuberculosis; assay: Antitubercular activity against Mycobacterium tuberculosis Spec.192 assessed as fractional inhibitory concentration index in presence of 1/2 x MIC rifampicin incubated for 14 days by MABA method; assay type: functional; conditions: time 14 day; procedure, shortened: as §4
[12] = test system: Mycobacterium tuberculosis; assay: Antitubercular activity against Mycobacterium tuberculosis Spec.192 assessed as reduction in bacterial growth incubated for 14 days in presence of 1/2 x MIC streptomycin by MABA method; assay type: functional; conditions: Mycobacterium tuberculosis, 192, 336 h; time 14 day; procedure, shortened: as §2
[13] = test system: Mycobacterium tuberculosis; assay: Antitubercular activity against Mycobacterium tuberculosis H37Rv ATCC 25618 assessed as isoniazid MIC incubated for 14 days in presence of isoniazid by MABA method; assay type: functional; conditions: H37Rv ATCC 25618, 336 h, time 14 day; procedure, shortened: as §3
HaCaT [14] = assay: Cytotoxicity against human HaCaT cells assessed as reduction in cell viability measured after 72 hrs by MTT assay; assay type: cell-based
Procedure, shortened: (§5)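 MTT viability assay on cells grown in DMEM with 10% heat-inactivated FBS, penicillin/streptomycin and 20 mM HEPES at 37 °C/5% CO2. Cells were seeded at 1×10^4 per well and allowed to adhere for 24 h, then the medium was refreshed. Compounds were added at 20–140 μM for 72 h at 37 °C, followed by MTT (0.5 mg/mL in serum-free medium) for 4 h. Untreated cells served as control. IC50 is the concentration giving 50% growth inhibition versus control.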

Pseudomonas aeruginosa [15] = assay: Antibacterial activity against Pseudomonas aeruginosa NCTC 6749 assessed as bacterial growth inhibition measured after 18 hrs by two-fold serial microdilution method; assay type: functional; procedure, shortened: as §1
HaCaT [16] = assay: Cytotoxicity against human HaCaT cells assessed as reduction in cell viability at 100 uM measured after 72 hrs by MTT assay; assay type: cell-based; procedure, shortened: as §5
[17] = test system: Mycobacterium tuberculosis; assay: Antitubercular activity against Mycobacterium tuberculosis H37Rv ATCC 25618 assessed as reduction in bacterial growth incubated for 14 days in presence of 1/2 x MIC isoniazid by MABA method; assay type: functional; conditions: H37Rv ATCC 25618, 336 h, time 14 day; procedure, shortened: as §2
[18] = test system: Mycobacterium tuberculosis; assay: Antitubercular activity against Mycobacterium tuberculosis Spec.192 assessed as isoniazid MIC incubated for 14 days in presence of isoniazid by MABA method; assay type: functional; conditions: Mycobacterium tuberculosis, 192, 336 h; time 14 day; procedure, shortened: as §3
V79 = assay: Cytotoxicity against Chinese Hamster V79 cells assessed as reduction in cell viability measured after 72 hrs by MTT assay; assay type: cell-based; conditions: Cricetulus griseus, V79, 72 h; procedure, shortened: as §5
[19] = test system: Mycobacterium tuberculosis; assay: Antitubercular activity against Mycobacterium tuberculosis Spec.192 assessed as fractional inhibitory concentration index in presence of 1/2 x MIC ethambutol incubated for 14 days by MABA method; assay type: functional; conditions: time 14 day; procedure, shortened: as §4
[20] = test system: Staphylococcus epidermidis; assay: Antibacterial activity against Staphylococcus epidermidis ATCC 1457 assessed as bacterial growth inhibition measured after 18 hrs by two-fold serial microdilution method; assay type: functional; procedure, shortened: as §1
Escherichia coli = assay: Antibacterial activity against Escherichia coli ATCC 25922 assessed as bacterial growth inhibition measured after 18 hrs by two-fold serial microdilution method; assay type: functional; procedure, shortened: as §1
[21] = test system: Mycobacterium tuberculosis; assay: Antitubercular activity against Mycobacterium tuberculosis H37Rv ATCC 25618 assessed as rifampicin MIC incubated for 14 days in presence of rifampicin by MABA method; assay type: functional; conditions: H37Rv ATCC 25618, 336 h, time 14 day; procedure, shortened: as §3
[22] = test system: Mycobacterium tuberculosis; assay: Antitubercular activity against Mycobacterium tuberculosis Spec.192 assessed as rifampicin MIC incubated for 14 days in presence of rifampicin by MABA method; assay type: functional; conditions: Mycobacterium tuberculosis, 192, 336 h; time 14 day; procedure, shortened: as §3
Pseudomonas aeruginosa [23] = assay: Antibacterial activity against Pseudomonas aeruginosa PAO1 assessed as bacterial growth inhibition measured after 18 hrs by two-fold serial microdilution method; assay type: functional; procedure, shortened: as §1

`COc1ccc(-n2nnnc2Nc2cccc(Br)c2)cc1` gave an MIC (Klebsiella pneumoniae) of over 256 µg/mL, an MIC [1] of 0.5 µg/mL and an MIC [2] of 1 µg/mL. The MIC [3] was 0.5 µg/mL, the “fractional inhibitory concentration index (FICI)” value [4] was 0.5 and the “fractional inhibitory concentration index (FICI)” value [5] was 0.5. The MIC [6] was 0.25 µg/mL, the MIC [7] was over 256 µg/mL and the “fold change (FC)” value [8] was 2. For the same molecule, the “fractional inhibitory concentration index (FICI)” value [9] was 0.5, the “fractional inhibitory concentration index (FICI)” value [10] was 4.125 and the “fractional inhibitory concentration index (FICI)” value [11] was 0.5. It also gave an MIC [12] of 0.5 µg/mL, an MIC [13] of 0.5 µg/mL and an IC50 (HaCaT [14]) of 138 µM. The MIC (Pseudomonas aeruginosa [15]) was over 256 µg/mL, the Activity (HaCaT [16]) was “Non-Toxic” and the MIC [17] was 0.25 µg/mL. For the same molecule, the MIC [18] was 0.5 µg/mL, the IC50 (V79) was 241 µM and the “fractional inhibitory concentration index (FICI)” value [19] was 0.75. For the same molecule, the MIC [20] was over 256 µg/mL, the MIC (Escherichia coli) was over 256 µg/mL and the MIC [21] was 0.25 µg/mL. The MIC [22] was 0.25 µg/mL and the MIC (Pseudomonas aeruginosa [23]) was over 256 µg/mL.

Work on `COc1ccc(-n2nnnc2Nc2ccc(Br)cc2)cc1` yielded an MIC (Klebsiella pneumoniae) of over 256 µg/mL, an MIC [1] of 0.5 µg/mL and an MIC [2] of 1 µg/mL. The MIC [3] was 0.25 µg/mL, the “fractional inhibitory concentration index (FICI)” value [4] was 0.375 and the “fractional inhibitory concentration index (FICI)” value [5] was 0.375. For the same molecule, the MIC [6] was 0.25 µg/mL, the MIC [7] was 256 µg/mL (≈ 739 µM) and the “fold change (FC)” value [8] was 4. The “fractional inhibitory concentration index (FICI)” value [9] was 0.5, the “fractional inhibitory concentration index (FICI)” value [10] was 4.125 and the “fractional inhibitory concentration index (FICI)” value [11] was 0.5. It also gave an MIC [12] of 0.25 µg/mL, an MIC [13] of 0.5 µg/mL and an IC50 (HaCaT [14]) of 131 µM. For the same molecule, the MIC (Pseudomonas aeruginosa [15]) was over 256 µg/mL, the Activity (HaCaT [16]) was “Non-Toxic” and the MIC [17] was 0.25 µg/mL. The MIC [18] was 0.5 µg/mL, the IC50 (V79) was 212 µM and the “fractional inhibitory concentration index (FICI)” value [19] was 0.625. For the same molecule, the MIC [20] was over 256 µg/mL, the MIC (Escherichia coli) was over 256 µg/mL and the MIC [21] was 0.25 µg/mL. It also gave an MIC [22] of 0.25 µg/mL and an MIC (Pseudomonas aeruginosa [23]) of over 256 µg/mL.
